According to ChEMBL document CHEMBL3992510, “Urea Derivatives of 2-Aryl-benzothiazol-5-amines: A New Class of Potential Drugs for Human African Trypanosomiasis” (J Med Chem, 2017):

Columns and labels:
[1] = Drug level in mouse plasma at 5 mg/kg, ip administered as single dose measured at 1 hr post dose by liquid chromatography/tandem mass spectrometric analysis; type: ADME, organism-based
How it was run: (§1)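 Single ip dose of 5 mg/kg in 5% DMSO/7% Tween 80/3% EtOH in 0.9% saline, three mice per compound (six for one compound). At 1 h, plasma is separated by centrifugation and brain homogenized in acetonitrile. Both are quantified by LC-MS/MS, with brain corrected for 3% v/w blood. Brain/plasma ratio is reported as mean ± SEM.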

[2] = system: Trypanosoma brucei brucei; experiment: Antitrypanosomal activity against Trypanosoma brucei brucei BF427 assessed as growth inhibition measured after 48 hrs by Alamar blue assay; type: functional; conditions: BF427, 48 h
How it was run: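 Bloodstream-form parasites in HMI-9 medium are exposed to serial compound dilutions in triplicate. Viability is read with Alamar Blue at 48 h. EC50 and EC90 come from nonlinear regression. Pentamidine isethionate is the control.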

[3] = Drug level in mouse brain at 5 mg/kg, ip administered as single dose measured at 1 hr post dose by liquid chromatography/tandem mass spectrometric analysis; type: ADME, organism-based; conditions: read-out: Drug uptake; how it was run: as §1
HepG2 = experiment: Cytotoxicity against human HepG2 cells assessed as growth inhibition after 48 hrs by Alamar blue assay; type: cell-based; conditions: for EC50: Homo sapiens, HepG2, 48 h; for EC90: human, hepg2, 48 h
How it was run: (§2)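 CRL-8155 lymphoblasts or HepG2 hepatocellular carcinoma cells are exposed 48 h to serial compound dilutions in quadruplicate. Growth is read with Alamar Blue, and 50% and 90% inhibitory concentrations come from nonlinear regression. Quinacrine is the control.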

[4] = Selectivity index, ratio of EC50 for human CRL8155 cells to EC50 for Trypanosoma brucei brucei BF427; type: toxicity; conditions: read-out: Ratio EC50
[5] = Selectivity index, ratio of EC50 for human HepG2 cells to EC50 for Trypanosoma brucei brucei BF427; type: toxicity; conditions: read-out: Ratio EC50
[6] = Cytotoxicity against human CRL8155 cells assessed as growth inhibition after 48 hrs by Alamar blue assay; type: cell-based; conditions: for EC50: Homo sapiens, CRL8155, 48 h; for EC90: human, crl8155, 48 h; how it was run: as §2
Liver [7] = experiment: Half life in human liver microsomes at 1.5 uM in presence of NADPH by liquid chromatography/tandem mass spectrometric analysis; type: ADME, microsome
Liver [8] = experiment: Half life in mouse liver microsomes at 1.5 uM in presence of NADPH by liquid chromatography/tandem mass spectrometric analysis; type: ADME, microsome

Row | SMILES | EC50 [2] | EC90 [2] | other results
1 | O=C(Nc1ccc2oc(-c3ccccc3)nc2c1)N1CCCC1 | 5.25 µM | > 10 µM | concentration at 1 h [1]: 0.27 µM; concentration at 1 h [3]: 0.397 µM
2 | O=C(Nc1ccc2sc(-c3ccc(F)cc3F)nc2c1)N1CCCC1 | 0.929 µM | 1.48 µM | 
3 | O=C(NCCc1nc(-c2cccc(F)c2)cs1)N1CCCc2ccccc21 | 5.95 µM | 14 µM | 
4 | O=C(Nc1ccc2sc(-c3ccccc3)nc2c1)c1cccs1 | 0.882 µM | 2.13 µM | EC50 (HepG2): > 50 µM; EC90 (HepG2): > 50 µM; selectivity ratio [4]: > 57; selectivity ratio [5]: > 57; EC50 [6]: > 50 µM; EC90 [6]: > 50 µM
5 | O=C(Nc1ccc2sc(-c3cccc(F)c3F)nc2c1)N1CCCC1 | 0.183 µM | 0.394 µM | EC50 (HepG2): > 50 µM; EC90 (HepG2): > 50 µM; concentration at 1 h [1]: 1.3 µM; selectivity ratio [4]: > 273; selectivity ratio [5]: > 273; concentration at 1 h [3]: 2.31 µM; EC50 [6]: > 50 µM; EC90 [6]: > 50 µM
6 | CC(C)(Cc1nc(-c2ccccc2)cs1)NC(=O)c1ccccc1 | > 10 µM | > 10 µM | 
7 | O=C(Nc1ccc2sc(-c3ccccc3)nc2c1)c1ccsc1 | 1.57 µM | 2.49 µM | 
8 | CC(C)(Cc1csc(-c2ccccc2)n1)NC(=O)c1ccccc1 | > 10 µM | > 10 µM | 
9 | CN(C)C1CCN(C(=O)Nc2ccc3sc(-c4ccc(F)c(F)c4)nc3c2)C1 (stereo not given) | 1.7 µM | 1.95 µM | concentration at 1 h [1]: 0.78 µM; concentration at 1 h [3]: 3 µM
10 | C[C@@H]1CCC[C@H](C)N1C(=O)NCCc1nc(-c2cccc(F)c2)cs1 | 0.399 µM | 0.564 µM | EC50 (HepG2): > 50 µM; EC90 (HepG2): > 50 µM; selectivity ratio [4]: > 125; selectivity ratio [5]: > 125; EC50 [6]: > 50 µM; EC90 [6]: > 50 µM
11 | O=C(Nc1ccc2sc(-c3cccc(F)c3)nc2c1)N1CCN(C(=O)Nc2ccc3sc(-c4cccc(F)c4)nc3c2)CC1 | > 20 µM | > 20 µM | 
12 | O=C(Nc1ccc2sc(-c3ccc(F)cc3)nc2c1)c1ccccc1 | 1.92 µM | 3 µM | 
13 | N#CC1CCN(C(=O)Nc2ccc3sc(-c4ccc(F)c(F)c4)nc3c2)C1 (stereo not given) | 2.85 µM | 4.67 µM | 
14 | O=C(Nc1ccc2sc(-c3ccc(F)c(F)c3)nc2c1)N1CCC(F)(F)CC1 | 2.98 µM | 4.17 µM | 
15 | O=C1CCN(C(=O)NCCc2nc(-c3cccc(F)c3)cs2)CC1 | 0.667 µM | 0.813 µM | EC50 (HepG2): > 50 µM; EC90 (HepG2): > 50 µM; selectivity ratio [4]: > 75; selectivity ratio [5]: > 75; EC50 [6]: > 50 µM; EC90 [6]: > 50 µM
16 | COC1CCN(C(=O)Nc2ccc3sc(-c4ccc(F)c(F)c4)nc3c2)C1 (stereo not given) | 3.05 µM | 4.59 µM | 
17 | O=C(Nc1ccc2sc(-c3ccccc3)nc2c1)N1CC=CCC1 | 1.12 µM | 1.35 µM | 
18 | NC1CCN(C(=O)Nc2ccc3sc(-c4ccc(F)c(F)c4)nc3c2)C1 (stereo not given) | 2.32 µM | 2.72 µM | 
19 | O=C(Nc1ccc2scnc2c1)N1CCCC1 | > 20 µM | > 20 µM | 
20 | O=C(Nc1ccc2sc(-c3ccccc3)nc2c1)N1CCSC1 | 1.24 µM | 2.38 µM | 
21 | O=C(Nc1ccc2sc(-c3ccccc3)nc2c1)c1nccs1 | 5.86 µM | > 10 µM | 
22 | O=C(Nc1ccc2sc(-c3ccc(F)c(F)c3)nc2c1)N1CCC(C(F)(F)F)C1 (stereo not given) | 1.69 µM | 4.88 µM | concentration at 1 h [1]: 4.15 µM; concentration at 1 h [3]: 1.97 µM
23 | COc1ccc2c(c1)[C@]13CCCC[C@@H]1[C@H](C2)N(C)CC3 [DEXTROMETHORPHAN] |  |  | t1/2 (Liver [7]): 39.15 min; t1/2 (Liver [8]): 7.79 min
24 | O=C(Nc1ccc2sc(-c3cccc(F)c3)nc2c1)N1CCCCC1 | 0.174 µM | 0.602 µM | EC50 (HepG2): > 50 µM; EC90 (HepG2): > 50 µM; selectivity ratio [4]: > 287; t1/2 (Liver [7]): 8.9 min; selectivity ratio [5]: > 287; t1/2 (Liver [8]): 11 min; EC50 [6]: > 50 µM; EC90 [6]: > 50 µM
25 | O=C(Nc1nc2ccc(-c3ccc(F)c(F)c3)cc2s1)N1CCC(F)C1 (stereo not given) | 2.23 µM | > 20 µM | 
